Results as given in ChEMBL document CHEMBL1138340, “Cannabilactones: a novel class of CB2 selective agonists with peripheral analgesic activity” (J Med Chem, 2007).
The source made the active and inactive calls.

How the values were obtained:
Cannabinoid receptor 1 = Cannabinoid receptor 1 (Rattus norvegicus, UniProt P20272); experiment: Displacement of [3H]CP-55940 from CB1 receptor in rat brain synaptosomes; assay type: subcellular
How it was run: (§1)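 Test ligand at eight concentrations in DMSO. Incubation 1 h at 30 °C in TME buffer (25 mM Tris, 5 mM MgCl2, 1 mM EDTA) with 0.1% BSA. Nonspecific binding defined with 200 nM CP55,940. Bound ligand separated by rapid filtration and read by scintillation counting. Data from three independent experiments fitted by four-parameter logistic to give IC50, converted to Ki by Cheng–Prusoff.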

[1] = Selectivity of mouse CB2 receptor over rat CB1 receptor
How it was run: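 Ratio of Ki values from [3H]CP55,940 displacement using rat brain synaptosomal membranes (CB1) and mouse spleen membranes (CB2). Both incubated 1 h at 30 °C in TME with 0.1% BSA. IC50 from three independent experiments converted to Ki by Cheng–Prusoff.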

[2] = target: Cannabinoid receptor 2 (Mus musculus) (UniProt P47936); experiment: Agonist activity at CB2 receptor in mouse spleen membranes at 1 uM after 2 hrs by [35S]GTP-gamma-S binding assay; assay type: functional, cell membranes; details: Membrane
Cannabinoid receptor 2 (Mus musculus), sequence (P47936 whole entry): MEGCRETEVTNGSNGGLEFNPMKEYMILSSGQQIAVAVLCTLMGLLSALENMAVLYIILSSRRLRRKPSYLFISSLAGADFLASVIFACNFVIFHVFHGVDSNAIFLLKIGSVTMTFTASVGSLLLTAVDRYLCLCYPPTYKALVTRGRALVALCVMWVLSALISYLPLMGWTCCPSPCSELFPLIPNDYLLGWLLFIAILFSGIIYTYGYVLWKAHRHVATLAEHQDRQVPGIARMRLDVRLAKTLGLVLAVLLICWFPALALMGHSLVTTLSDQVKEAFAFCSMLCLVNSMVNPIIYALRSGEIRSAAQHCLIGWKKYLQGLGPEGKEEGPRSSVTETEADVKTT
How it was run: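 Mouse spleen lysed in a cell disruption bomb, centrifuged at 1000 g then 175000 g, and resuspended in TME with 0.1% BSA. Membranes (24–40 µg) incubated 2 h at 30 °C with test compound at 1 µM, 30 µM GDP and 0.05 nM [35S]GTPγS. Nonspecific binding defined with 10 µM unlabeled GTPγS. Bound label measured after GF/B filtration by scintillation counting. Reported with standard deviations.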

Cannabinoid receptor 2 = Cannabinoid receptor 2 (Mus musculus, UniProt P47936); experiment: Displacement of [3H]CP-55940 from CB2 receptor in mouse spleen membranes; assay type: cell membranes, Membrane
Cannabinoid receptor 2, sequence (P47936 whole entry): as above
How it was run: as §1, with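 “Competitive displacement of [3H]CP55,940 (3.08 nM) from rat forebrain synaptosomal membranes (CB1) or frozen mouse spleen membranes (CB2), 40–50 µg protein. Test” for “Test”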

[3] = target: Cannabinoid receptor 2 (Mus musculus) (UniProt P47936); experiment: Agonist activity at CB2 receptor in mouse spleen membranes assessed as inhibition of forskolin-stimulated cAMP production; assay type: functional, cell membranes; details: Membrane
Rattus norvegicus [4] = experiment: Antinociceptive activity in sc dosed Sprague-Dawley rat assessed as paw withdrawal latency to radiant heat after 20 mins; assay type: functional
How it was run: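 Male Sprague–Dawley rats, 200–300 g. Drug in DMSO, 50 µL, injected subcutaneously into the plantar hindpaw 20 min before testing. […] A50 (dose giving 50% MPE) taken from dose–response curves by Tallarida–Murray. n=6 per group, mean ± SEM.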

Rattus norvegicus [5] = experiment: Neurotoxicity in Sprague-Dawley rat assessed as ambulation on rotarod apparatus at 3.3 mg/kg, ip after 15 mins; assay type: toxicity, organism-based; set-up: dose 3.3 mg/kg, route intraperitoneal; details: in vivo, 0.25 h
How it was run: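 Rats trained to stay 180 s on a rotarod at 10 rpm. Drug given i.p. at 3.3 mg/kg. Time to fall recorded 15 min after dosing, with a 180 s cutoff; comparison is to vehicle baseline.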

Cannabinoid receptor 1, sequence (P20272 whole entry): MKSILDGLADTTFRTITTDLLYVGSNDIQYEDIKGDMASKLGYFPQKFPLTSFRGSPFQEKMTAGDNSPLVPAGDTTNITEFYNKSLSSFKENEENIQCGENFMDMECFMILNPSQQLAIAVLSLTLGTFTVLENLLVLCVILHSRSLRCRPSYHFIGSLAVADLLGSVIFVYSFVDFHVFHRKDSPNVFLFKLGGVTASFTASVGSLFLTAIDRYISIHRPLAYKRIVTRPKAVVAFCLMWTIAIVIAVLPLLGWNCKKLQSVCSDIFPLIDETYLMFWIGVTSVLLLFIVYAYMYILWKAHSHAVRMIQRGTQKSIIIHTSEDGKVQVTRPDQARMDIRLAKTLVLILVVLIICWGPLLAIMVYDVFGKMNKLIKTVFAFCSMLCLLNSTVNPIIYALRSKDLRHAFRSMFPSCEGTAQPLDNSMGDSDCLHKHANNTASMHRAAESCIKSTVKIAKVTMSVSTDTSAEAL

| SMILES | Ki (Cannabinoid receptor 1) [nM] | Ratio Ki [1] | Activity [2] [%] | Ki (Cannabinoid receptor 2) [nM] | Activity [3] | A50 (Rattus norvegicus [4]) [mg/kg] | Activity (Rattus norvegicus [5]) |
| --- | --- | --- | --- | --- | --- | --- | --- |
| CCCCCCC(C)(C)c1cc(O)c2c(c1)OC(C)(C)c1ccc(OC)cc1-2 | 5.4 | 0.92 | 42 | 5.9 | – | – | – |
| Cc1c(C(=O)c2cccc3ccccc23)c2cccc3c2n1[C@H](CN1CCOCC1)CO3 | – | – | 56 | – | – | – | – |
| CCCCCCC(C)(C)c1cc(O)c2c(c1)oc(=O)c1ccc(OC)cc12 | 360 | 54 | 50 | 6.7 | Active | 1.6 | – |
| CCCCCCC(C)(C)c1cc(O)c2c(c1)oc(=O)c1ccc(C)cc12 | 39 | – | – | 3.1 | – | – | – |
| CCCCCCC(C)(C)c1cc(O)c2c(c1)oc(=O)c1ccc(O)cc12 | 400 | 490 | 55 | 0.82 | Active | 4.5 | Non-toxic |
| CCCCCCC(C)(C)c1cc(O)c2c(c1)OC(C)(C)c1ccc(O)cc1-2 | – | 0.54 | – | 4.8 | – | – | – |
| CCCCCCC(C)(C)c1cc(O)c2c(c1)OC(C)(C)c1ccc(C)cc1-2 | 0.95 | 0.86 | – | 1.1 | – | – | – |
